From PubChem BioAssay
A selection: hits, their analogues and other compounds. The true share with any hit is near 1.9%.
Runt-SMMHC FRET – inhibitors of human RUNX1 Runt domain binding to CBFb-SMMHC | Q01196+Q13951 | Cerulean-Runt/Venus-CBFb-SMMHC FRET ratio 530/480, 1 h | inhibition, % at 20 µM | 220,000 tested, 0.74% active | AID 1434;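 active = mean inhibition across duplicate retests at 20 µM reaching about 50%, limit read from the data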;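 also: inhibitors lower the FRET ratio by blocking Runt binding to CBFb-SMMHC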
Target sequence (Q01196 whole entry, looked up, the tested form may be a part): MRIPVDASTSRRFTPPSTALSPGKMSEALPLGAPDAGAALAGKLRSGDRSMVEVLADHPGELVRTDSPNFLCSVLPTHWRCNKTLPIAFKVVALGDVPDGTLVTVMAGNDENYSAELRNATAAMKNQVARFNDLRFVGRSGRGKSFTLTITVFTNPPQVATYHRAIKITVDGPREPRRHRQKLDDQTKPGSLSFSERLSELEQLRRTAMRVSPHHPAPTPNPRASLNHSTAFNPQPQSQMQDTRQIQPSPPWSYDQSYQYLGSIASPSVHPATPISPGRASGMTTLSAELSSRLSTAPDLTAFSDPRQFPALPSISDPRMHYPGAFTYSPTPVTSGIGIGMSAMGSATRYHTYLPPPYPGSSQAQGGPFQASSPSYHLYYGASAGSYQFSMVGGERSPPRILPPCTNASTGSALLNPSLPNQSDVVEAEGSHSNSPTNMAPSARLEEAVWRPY
Target sequence (Q13951 whole entry, looked up, the tested form may be a part): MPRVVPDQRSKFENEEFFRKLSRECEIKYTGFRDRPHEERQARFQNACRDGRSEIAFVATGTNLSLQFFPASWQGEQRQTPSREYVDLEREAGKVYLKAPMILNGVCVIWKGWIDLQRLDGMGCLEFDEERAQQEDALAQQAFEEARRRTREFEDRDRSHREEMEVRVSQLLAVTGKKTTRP
RanGTP-Impb inh – inhibitors of RanGTP-importin-beta interaction, primary screen, biochemical, FRET, CFP-Ran, YFP-importin-beta, homogeneous; cell-free CFP-Ran/YFP-importin-beta FRET ratio; inhibition, % (no concentration beside the values); 300,000 tested, 1.1% active;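 active = more than half of the replicate wells show a fall in the fluorescence ratio signal beyond about 16%, limit read from the data, passing the limit was not always enough; inconclusive = exactly half of the replicate wells pass the set limit; inactive = fewer than half of replicates pass the limit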
Tb hexokinase – T. brucei hexokinase 1 inhibition; recombinant TbHK1, G6PDH-coupled NADH A340; inhibition, % at 10 µM; 220,000 tested, 0.11% active;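 active = inhibition of 50% or more in the single-dose primary screen; inactive = inhibition below 50%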
Hck Nef HTS – human Hck-Nef kinase inhibition. inhibition, % at 20 µM. P08631. Recombinant Hck-YEEI plus Nef, Z-Lyte FRET kinase assay. AID 463187. 220,000 tested, 0.68% active;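 active = Hck-Nef kinase inhibition above about 50%, limit read from the data; inactive = inhibition below that limit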
Runt-CBFb FRET – blocks binding of human RUNX1 Runt domain to CBFb | Q01196+Q13951 | Cerulean-Runt/Venus-CBFb FRET ratio 530/480, 1 h | inhibition, % at 20 µM | 220,000 tested, 0.46% active | AID 1496;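 active = inhibition over about 50% at 20 µM in the single-dose screen, limit read from the data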
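Assay system: Cerulean-Runt domain fusion protein, energy donor; Signal: fluorescence energy transfer, 422 nm excitation, 530/480 nm emission; Timing: 1 h compound exposure, room temperature; Control set: unlabeled CBFb; Medium: Tris buffer pH 7.5 with salts and BSA; Compound: single test concentration of 20 µM, 1% DMSO final; Probe or stimulus: Venus-CBFb 100 nM.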
Hck Nef conf – confirmation of Hck-Nef kinase inhibitors; shares compounds with Hck Nef HTS; Recombinant Hck-YEEI:Nef, Z-Lyte FRET kinase assay; calls only at 10 µM; 1,300 tested, 28% active;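 active = average inhibition of at least 50%, with Z-scores no higher than 3 in both the phospho-tyrosine peptide and fluorescence counterscreens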
Of the large screens only hits and unclear results are named; the others gave an inactive call (follow-up assays come after a bar, where shown); ! = not active in a repeat.

COC(=O)c1sc2ncccc2c1OCc1c(Cl)cccc1Cl	RanGTP-Impb inh inconclusive, Hck Nef HTS 55 | Hck Nef conf inactive
O=C(O)Cn1c(O)c(C=Nc2ccccc2)sc1=S	Runt-SMMHC FRET 73, RanGTP-Impb inh 31!
CC(=O)Nc1ccc(-c2csc(NC(=O)C3CC(=O)N(c4ccc5c(c4)OCCO5)C3)n2)cc1 (stereo not drawn)	Hck Nef HTS 51 | Hck Nef conf inactive
Cc1cccn2c(=O)c3cc(C(=O)NCCc4ccccc4)c(=N)n(CCCn4ccnc4)c3nc12	Runt-SMMHC FRET 82, RanGTP-Impb inh 178, Hck Nef HTS 61
O=C(NCCc1ccccc1)C(=O)c1c[nH]c2ccccc12	none (no result: Runt-SMMHC FRET, Tb hexokinase, Hck Nef HTS, Runt-CBFb FRET)
Cc1ccc(C2CC2/C(=N/O)c2ccc(F)cc2)cc1 (stereo not drawn)	none (no result: Runt-SMMHC FRET, Tb hexokinase, Hck Nef HTS, Runt-CBFb FRET)
Cc1c2c(n3c(nc4ccccc43)c1C#N)N(CCCN(C)C)CC2	Runt-SMMHC FRET 90.8, Hck Nef HTS 54.1, Runt-CBFb FRET 100.2 | Hck Nef conf inactive
CCSc1nnc(NC(=O)c2ccco2)s1	Hck Nef HTS 101 | Hck Nef conf inactive
O=C(OC1CO[C@H]2O[C@@H]1[C@H](OC(=O)c1ccccc1)[C@H]2OC(=O)c1ccccc1)c1ccccc1 (stereo partly drawn)	none (no result: Runt-SMMHC FRET, Tb hexokinase, Hck Nef HTS, Runt-CBFb FRET)
Cc1c(Cl)cccc1-n1c(SCC(=O)NCc2ccccc2Cl)nnc1-c1ccncc1	none
O=C(Nc1nccs1)c1cccc(N2C(=O)c3cccc4c([N+](=O)[O-])ccc(c34)C2=O)c1	Hck Nef HTS 51.9 | Hck Nef conf active
c1ccc(-c2cn3nc(-c4ccccc4)cnc3n2)cc1	none (no result: RanGTP-Impb inh)
Cc1cccn2c(=O)c3cc(C(=O)NCCCn4ccnc4)n(C)c3nc12	none
O=C(/C=C/c1cccc([N+](=O)[O-])c1)NCCSCc1ccc(Cl)cc1	none
COc1ccc(O)c(CN2CCCC(N3CCc4ccccc4C3)C2)c1 (stereo not drawn)	none (no result: Runt-SMMHC FRET, Tb hexokinase, Hck Nef HTS, Runt-CBFb FRET)
COc1ccc(-c2csc(NC(=S)NC(=O)/C=C/c3ccco3)n2)cc1Br	Hck Nef HTS 78 | Hck Nef conf inactive
O=C(Nc1cccc(NC(=O)c2ccco2)c1)c1ccc([N+](=O)[O-])cc1	RanGTP-Impb inh 75
Cc1cc(C)c2cc(CN(CCO)Cc3nnnn3Cc3ccccc3)c(=O)[nH]c2c1	Hck Nef HTS 85 | Hck Nef conf inactive
COc1ccccc1C(=O)NNC(=O)C(=O)NCc1ccccc1	none
N#C/C(=C\c1c(Oc2ccccc2Cl)nc2ccccn2c1=O)C(=O)NC1CCS(=O)(=O)C1 (stereo not drawn)	RanGTP-Impb inh 91.2 (no result: Runt-SMMHC FRET, Tb hexokinase, Hck Nef HTS, Runt-CBFb FRET)
O=C(CSc1nc(=O)n(CCCN2CCOCC2)c2c1CCCC2)Nc1cccc(Cl)c1	none (no result: Runt-SMMHC FRET, Tb hexokinase, Hck Nef HTS, Runt-CBFb FRET)
CCOC(=O)N1CCN(C(=O)/C=C/c2ccc([N+](=O)[O-])cc2)CC1	none
Cc1ccc(O)c(C(=O)c2cc(C#N)c(=O)n(-c3nccs3)c2)c1	none
CCCOc1ccc([N+](=O)[O-])c(N)c1	none
O=[N+]([O-])c1ccc(N2CCSCC2)cc1	none
COCCn1c(=N)c(C(=O)NCc2ccco2)cc2c(=O)n3cc(C)ccc3nc21	Hck Nef HTS 86 (not shown: Runt-SMMHC FRET, Runt-CBFb FRET)
c1ccc(-c2nnc(-c3ccccn3)nn2)nc1	none (no result: Runt-SMMHC FRET, Tb hexokinase, Hck Nef HTS, Runt-CBFb FRET)
C=CCN(CC=C)c1nc2ccccc2nc1C(C#N)C(=O)OC(C)C (stereo not drawn)	Runt-SMMHC FRET 114.9, RanGTP-Impb inh 28.7
CCn1c(=O)n(CC(=O)Nc2cccc(OC)c2)c(=O)c2ccccc21	none
O=C(Nc1nc2ccc(S(=O)(=O)N3CCCC3)cc2s1)c1ccccn1	Hck Nef HTS 57 | Hck Nef conf inactive
COc1cccc2cc(C(=O)NCC3CCCO3)c(=O)oc12 (stereo not drawn)	none
CCOc1cc(/C=N\Nc2nc(-c3ccc(C)cc3)c(NC(C)=O)s2)ccc1O	Hck Nef HTS 97 | Hck Nef conf active
Cc1ccc(NC(=O)Cn2c(O)c(N=NC(=O)c3cc4ccccc4cc3O)c3ccccc32)cc1	Hck Nef HTS 51 (no result: RanGTP-Impb inh) | Hck Nef conf inactive
COCCCNC(=O)C(=O)Nc1cc2c3c(c1)CCN3C(=O)CC2	none (no result: Runt-SMMHC FRET, Tb hexokinase, Hck Nef HTS, Runt-CBFb FRET)
O=C(CSc1ncnc2c1oc1ccccc12)Nc1cccc(Cl)c1	Hck Nef HTS 51 | Hck Nef conf inactive
O=C(O)COc1ccc(/C=N/NC(=O)c2ccc(-c3csc(Nc4ccc(Cl)cc4)n3)cc2)cc1	Hck Nef HTS 75.0 | Hck Nef conf active
CCCC(C)NC(=O)c1cc(C(=O)OC)cc([N+](=O)[O-])c1 (stereo not drawn)	none
CC(C)(C)C(=O)OCc1nc(-c2ccc(F)cc2)cs1	none
CCS(=O)(=O)C1=NN2C(=N)/C(=C\c3ccc(OC(=O)c4ccco4)c(Br)c3)C(=O)N=C2S1	none (no result: Runt-SMMHC FRET, Tb hexokinase, Hck Nef HTS, Runt-CBFb FRET)
COc1ccccc1NS(=O)(=O)c1cccc(-n2c(O)c(C=Nc3ccccc3C(=O)O)c3ccccc3c2=O)c1	Hck Nef HTS 62 | Hck Nef conf inactive
Cc1ccc(Cn2c(=O)n(Cc3ccco3)c(=O)c3ccccc32)cc1	none
Cc1ccc(N(C(=O)c2snc(C(N)=O)c2N)C(C(=O)NCCC(C)C)c2ccco2)cc1 (stereo not drawn)	Hck Nef HTS 74.8
O=C(CSc1nc2ccccc2n1CCc1ccccc1)c1ccc(O)c(O)c1	Hck Nef HTS 189 (no result: RanGTP-Impb inh) | Hck Nef conf active
O=c1c2ccccc2sn1-c1cc(S(=O)(=O)N2CCOCC2)ccc1N1CCOCC1	Tb hexokinase 50.1, Hck Nef HTS 92.7 | Hck Nef conf active
COc1ccc(C(=O)NC(=S)SCC(=O)O)cc1	none
O=c1[nH]c(-c2ccc3c(c2)OCO3)nc2c1sc(=S)n2-c1ccccc1	Hck Nef HTS 61 | Hck Nef conf inactive
CNS(=O)(=O)c1cc(S(=O)(=O)NC)c2cccc3c2c1NC3=O	none (no result: Runt-SMMHC FRET, Tb hexokinase, Hck Nef HTS, Runt-CBFb FRET)
O=C1NC(=S)S/C1=C\C=C\c1ccc([N+](=O)[O-])o1	Hck Nef HTS 56.1 (no result: RanGTP-Impb inh) | Hck Nef conf active
CC(C)CCN(C(=O)Nc1ccccc1)C(C)c1cccs1 (stereo not drawn)	none (no result: RanGTP-Impb inh)
COc1ccc2nc(-n3c(O)c(C4=c5ccccc5=NC4=O)[nH]c3=S)sc2c1	Hck Nef HTS 103 | Hck Nef conf active
O=C(Nc1cccc(NC(=O)c2ccc(Br)o2)n1)c1ccc(Br)o1	Hck Nef HTS 98 | Hck Nef conf inactive
O=C(O)c1cc(-c2ccco2)nn1-c1cccc(Cl)c1	Hck Nef HTS 52 | Hck Nef conf inactive
CC(C)[C@H](CO)Nc1nc(Nc2ccc(Cl)c(C(=O)O)c2)c2ncn(C(C)C)c2n1	Hck Nef HTS 65 | Hck Nef conf active
CCc1c(C)c2ccc(O)c(CN(C)C)c2oc1=O	Runt-SMMHC FRET 131, Hck Nef HTS 59
Cc1ccc(C2C(C#N)=C(N)N(c3ncn[nH]3)C3=C2C(=O)CC(C)(C)C3)cc1 (stereo not drawn)	none
O=C(CSc1ccc([N+](=O)[O-])cc1)NNC(=O)c1ccccc1F	none (no result: Runt-SMMHC FRET, Tb hexokinase, Hck Nef HTS, Runt-CBFb FRET)
COCCn1c(=N)c(S(=O)(=O)c2ccc(Br)cc2)cc2c(=O)n3ccccc3nc21	RanGTP-Impb inh 119 (no result: Runt-SMMHC FRET, Tb hexokinase, Hck Nef HTS, Runt-CBFb FRET)
